Measured values published in ChEMBL document CHEMBL4350968, “Structure Guided Design, Synthesis, and Biological Evaluation of Novel Benzosuberene Analogues as Inhibitors of Tubulin Polymerization” (J Med Chem, 2019).

What was measured:
DU-145 = assay: Cytotoxicity against human DU145 cells assessed as growth inhibition measured after 48 hrs by SRB assay; assay type: functional; conditions: DU-145, 48 h
SK-OV-3 = assay: Cytotoxicity against human SKOV3 cells assessed as growth inhibition measured after 48 hrs by SRB assay; assay type: functional; conditions: SK-OV-3, 48 h
NCI-H460 = assay: Cytotoxicity against human NCI-H460 cells assessed as growth inhibition measured after 48 hrs by SRB assay; assay type: functional; conditions: NCI-H460, 48 h
Tubulin (Homo sapiens) [1] = target: T1, Tubulin (Homo sapiens) (UniProt P68371+Q9H4B7+P0DPH7+P68366+Q13509+Q71U36+P04350+Q3ZCM7+P07437+P68363+Q9BQE3+Q6PEY2+Q13885+Q9BVA1+Q9BUF5); assay: Inhibition of [3H]colchicine binding to tubulin (unknown origin) at 5 uM measured after 10 mins by beckman scintillation counting method relative to control; assay type: protein-complex assay
Outline: (§1)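 Each 0.1 mL mix held 1.0 µM tubulin, 5.0 µM [3H]colchicine, 5% DMSO and compound at 1.0 or 5.0 µM. Stabilising components were 1.0 M monosodium glutamate pH 6.6, 0.5 mg/mL BSA, 0.1 M glucose-1-phosphate, 1.0 mM MgCl2 and 1.0 mM GTP. After 10 min at 37 °C, reactions were stopped with ice-cold water and filtered on DEAE-cellulose. Bound label was counted and percent inhibition taken versus no-inhibitor samples, correcting for filter binding without tubulin.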

Tubulin = Tubulin (Bos taurus, UniProt Q6B856+Q862L2+Q862F3); assay: Inhibition of bovine brain tubulin polymerization preincubated for 15 mins followed by GTP addition and measured for 20 mins by turbidimetry-based spectrophotometric method
Outline: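 Mixtures held 10 µM purified bovine brain tubulin, 0.8 M monosodium glutamate pH 6.6, 4% DMSO and varied compound concentrations. These were preincubated 15 min at 30 °C without GTP, then chilled to 0 °C, and GTP was added to 0.4 mM final. Temperature was raised to 30 °C and turbidity followed at 350 nm for 20 min.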

Tubulin (Homo sapiens) [2] = target: T1, Tubulin (Homo sapiens); assay: Inhibition of [3H]colchicine binding to tubulin (unknown origin) at 1 uM measured after 10 mins by beckman scintillation counting method relative to control; assay type: protein-complex assay; outline: as §1
Tubulin (Homo sapiens) [3] = target: T1, Tubulin (Homo sapiens); assay: Inhibition of [3H]colchicine binding to tubulin (unknown origin) at 0.5 uM measured after 10 mins by beckman scintillation counting method relative to control; assay type: protein-complex assay

SMILES | GI50 (DU-145) [µM] | GI50 (SK-OV-3) [µM] | GI50 (NCI-H460) [µM] | inhibition (Tubulin (Homo sapiens) [1]) [%] | IC50 (Tubulin) [µM] | inhibition (Tubulin (Homo sapiens) [2]) [%] | inhibition (Tubulin (Homo sapiens) [3]) [%]
COc1ccc2c(c1O)CCCC(=O)C2(O)c1cc(OC)c(OC)c(OC)c1 (stereo unspecified) | 0.141 | 0.0314 | 0.0476 | 72 | 1.2 | – | –
COCCOCCOc1c(OC)ccc2c1CCCC=C2c1cc(OC)c(OC)c(OC)c1 | 5.66 | 6.52 | 1.9 | – | > 20 | – | –
COc1ccc2c(c1CO)CCCC=C2c1cc(OC)c(OC)c(OC)c1 | – | – | 0.0628 | 76 | 0.63 | – | –
COc1ccc2c(c1O)CCCC=C2c1cc(OC)c(OC)c(OC)c1 | – | – | – | 95 | 0.85 | 73 | –
COc1ccc(/C=C\c2cc(OC)c(OC)c(OC)c2)cc1O [COMBRETASTATIN A4] | 0.00327 | 0.00455 | 0.00223 | – | – | – | –
COc1ccc2c(c1C#N)CCCC=C2c1cc(OC)c(OC)c(OC)c1 | 0.86 | 0.0648 | 0.434 | 62 | 1.1 | – | –
COc1ccc2c(c1O)CCCCC2(O)c1cc(OC)c(OC)c(OC)c1 (stereo unspecified) | 0.033 | 0.394 | 0.173 | – | > 20 | – | –
COc1cc(C2=CC(O)CCc3c2ccc(OC)c3OC)cc(OC)c1OC (stereo unspecified) | 0.439 | 0.263 | 0.432 | 28 | 3.8 | – | –
COc1ccc2c(c1O)CCCC(Br)=C2c1cc(OC)c(OC)c(OC)c1 | 0.0362 | 0.0221 | 0.0353 | 88 | 0.39 | – | –
COc1ccc2c(c1O)CC=CC=C2c1cc(OC)c(OC)c(OC)c1 | – | – | 0.0581 | 95 | 0.48 | – | 68
CCOC(=O)c1c(OC)ccc2c1CCCC=C2c1cc(OC)c(OC)c(OC)c1 | 0.631 | 0.299 | 0.353 | 47 | 1 | – | –
COc1ccc2c(c1C=O)CCCC=C2c1cc(OC)c(OC)c(OC)c1 | 0.0402 | 0.0572 | 0.0847 | 61 | 3.2 | – | –
